The text below walks through data of ChEMBL document CHEMBL2380256, “Discovery of novel Jak2-Stat pathway inhibitors with extended residence time on target” (Bioorg Med Chem Lett, 2013).

As a reminder, the IC50 is the concentration that gives 50% inhibition. Read a low IC50 as greater potency. By GI50 is commonly meant the concentration that inhibits growth by half.

The target of test [1] is T1, Tyrosine-protein kinase JAK3 (Homo sapiens, UniProt P52333).
T1 sequence (P52333 whole entry): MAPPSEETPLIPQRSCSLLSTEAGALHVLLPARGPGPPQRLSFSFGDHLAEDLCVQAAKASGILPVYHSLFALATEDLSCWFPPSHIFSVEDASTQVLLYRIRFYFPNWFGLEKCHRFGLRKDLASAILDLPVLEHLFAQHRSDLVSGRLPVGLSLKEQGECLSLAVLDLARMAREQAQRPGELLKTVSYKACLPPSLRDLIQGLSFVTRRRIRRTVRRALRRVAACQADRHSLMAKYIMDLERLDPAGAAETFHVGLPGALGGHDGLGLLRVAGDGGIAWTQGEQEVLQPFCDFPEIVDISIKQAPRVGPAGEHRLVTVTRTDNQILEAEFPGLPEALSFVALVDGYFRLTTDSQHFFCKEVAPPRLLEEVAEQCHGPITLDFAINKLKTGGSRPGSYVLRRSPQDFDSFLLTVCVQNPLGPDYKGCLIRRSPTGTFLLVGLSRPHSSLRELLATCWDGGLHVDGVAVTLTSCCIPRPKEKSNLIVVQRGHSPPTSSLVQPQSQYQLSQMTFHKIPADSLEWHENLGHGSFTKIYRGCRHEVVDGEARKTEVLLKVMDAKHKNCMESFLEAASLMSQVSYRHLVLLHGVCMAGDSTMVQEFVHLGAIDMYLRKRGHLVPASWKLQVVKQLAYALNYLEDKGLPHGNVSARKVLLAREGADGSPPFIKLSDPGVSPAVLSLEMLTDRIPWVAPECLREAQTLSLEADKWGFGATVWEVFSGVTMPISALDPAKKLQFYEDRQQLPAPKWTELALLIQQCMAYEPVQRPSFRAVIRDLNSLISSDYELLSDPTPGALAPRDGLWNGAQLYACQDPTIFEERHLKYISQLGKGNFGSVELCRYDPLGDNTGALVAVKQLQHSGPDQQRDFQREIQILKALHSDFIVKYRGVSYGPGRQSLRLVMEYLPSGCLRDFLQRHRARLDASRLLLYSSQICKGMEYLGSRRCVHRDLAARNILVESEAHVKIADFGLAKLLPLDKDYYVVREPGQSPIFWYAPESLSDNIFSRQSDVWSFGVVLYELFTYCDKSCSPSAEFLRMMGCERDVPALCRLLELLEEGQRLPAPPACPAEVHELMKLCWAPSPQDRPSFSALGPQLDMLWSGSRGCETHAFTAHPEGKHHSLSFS
The test can be described thus: Inhibition of JAK3 (unknown origin) using biotinylated poly-EY peptide as substrate after 60 mins by HTRF assay. For orientation: TR-FRET usually uses a lanthanide donor and a delayed reading to cut background.

Test [2] in a line: Growth inhibition of mouse BA/F3 cells transfected with JAK3 TEL domain after 24 hrs by Alamar Blue assay. The class given is functional, cell-based. Particulars: BaF3, 24 h, read-out: GI50. For orientation: Alamar Blue is a resazurin reagent that responds to reducing activity.
In test [3] the target is Tyrosine-protein kinase JAK2 (Homo sapiens, UniProt O60674). The test can be described thus: Inhibition of JAK2 (unknown origin) using biotinylated TYK2 peptide as substrate after 60 mins.
A further test is filed under the species Homo sapiens. As to the kind of experiment: Selectivity ratio of IC50 for JAK3 (unknown origin) to IC50 for JAK2 (unknown origin). Summed up: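 Jak2 and Jak3 enzyme IC50s determined at 5 mM ATP; the ratio is the Jak3 IC50 divided by the Jak2 IC50.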
Test [4] in a line: Growth inhibition of mouse BA/F3 cells transfected with JAK2 TEL domain after 24 hrs by Alamar Blue assay. Particulars: BaF3, 24 h. The class given is functional.

Sequence of Tyrosine-protein kinase JAK2 (O60674 whole entry): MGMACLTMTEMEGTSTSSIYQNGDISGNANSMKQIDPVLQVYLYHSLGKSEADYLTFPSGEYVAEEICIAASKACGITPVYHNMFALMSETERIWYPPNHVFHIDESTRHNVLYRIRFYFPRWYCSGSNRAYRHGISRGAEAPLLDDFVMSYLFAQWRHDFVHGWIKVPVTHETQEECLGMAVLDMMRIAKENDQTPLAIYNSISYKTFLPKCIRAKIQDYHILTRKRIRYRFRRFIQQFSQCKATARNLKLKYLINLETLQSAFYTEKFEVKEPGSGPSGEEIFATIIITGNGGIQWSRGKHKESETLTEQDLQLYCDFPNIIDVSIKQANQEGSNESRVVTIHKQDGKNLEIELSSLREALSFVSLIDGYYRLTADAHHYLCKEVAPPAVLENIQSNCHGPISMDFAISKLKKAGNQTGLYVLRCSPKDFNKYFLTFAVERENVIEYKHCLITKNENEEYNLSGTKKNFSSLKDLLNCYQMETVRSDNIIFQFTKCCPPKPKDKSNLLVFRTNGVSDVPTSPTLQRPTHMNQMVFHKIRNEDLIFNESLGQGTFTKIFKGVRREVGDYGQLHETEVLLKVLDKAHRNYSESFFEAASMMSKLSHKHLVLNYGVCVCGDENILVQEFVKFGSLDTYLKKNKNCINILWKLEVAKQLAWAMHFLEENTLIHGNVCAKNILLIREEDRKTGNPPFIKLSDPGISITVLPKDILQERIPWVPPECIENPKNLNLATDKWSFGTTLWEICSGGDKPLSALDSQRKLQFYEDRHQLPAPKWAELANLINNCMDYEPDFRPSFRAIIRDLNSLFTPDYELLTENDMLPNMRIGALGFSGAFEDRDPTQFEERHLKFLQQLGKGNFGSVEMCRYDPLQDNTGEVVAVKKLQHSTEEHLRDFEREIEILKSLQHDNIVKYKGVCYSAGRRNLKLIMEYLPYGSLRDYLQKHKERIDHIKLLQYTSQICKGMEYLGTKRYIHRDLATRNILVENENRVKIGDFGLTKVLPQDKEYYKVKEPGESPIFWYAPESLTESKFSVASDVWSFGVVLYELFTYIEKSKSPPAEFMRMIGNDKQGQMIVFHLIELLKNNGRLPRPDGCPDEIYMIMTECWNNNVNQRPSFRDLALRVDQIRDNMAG

Turning to `Cc1cc(Nc2nc(N[C@@H](C)c3ccc(F)cn3)c(F)c(N3CCN(C)CC3)n2)n[nH]1`, half-maximal inhibition in test [1] (IC50) was put at 15 nM. Moreover, the GI50 in test [2] stood at 380 nM.
Take `Cc1cc(Nc2nc(N[C@@H](C)c3ccc(F)cn3)c(Cl)c(N3CCOCC3)n2)[nH]n1`: the IC50 in test [3] amounted to 6 nM; in test [1], 262 nM.
As to `Cc1cc(Nc2nc(N[C@@H](C)c3ncc(F)cn3)nc(N3CCOCC3)c2F)n[nH]1`, the Ratio IC50 in the test filed under Homo sapiens is more than 10000.
For `Cc1cc(Nc2nc(N[C@@H](C)c3ncc(F)cn3)c(F)c(N3CCOCC3)n2)[nH]n1`, the half-inhibitory concentration (IC50) was determined as 3 nM in test [3] and 229 nM in test [1].
`Cc1cc(Nc2nc(O[C@@H](C)c3ccc(F)cn3)c(F)c(N3CCOCC3)n2)n[nH]1`: the half-maximal inhibitory concentration (IC50) in test [3] is 4 nM; in test [1] it was 87 nM. Further, the GI50 was 240 nM in test [2] and 16 nM in test [4].
On the same counts, the results for `Cc1cc(Nc2nc(N[C@@H](C)c3ccc(F)cn3)c(F)c(N3CCOCC3)n2)n[nH]1` are 6 nM, 262 nM, 850 nM and 19 nM.
Consider `Cc1cnc(Nc2nc(N[C@@H](C)c3ncc(F)cn3)nc(N3CCOCC3)c2F)s1`, for which the IC50 is 25 nM in test [3] and more than 30000 nM in test [1]. Moreover, the GI50 in test [2] stood at 4900 nM; in test [4] it was 30 nM.
For the compound `Cc1cc(Nc2nc(N[C@@H](C)c3ccc(F)cn3)c(F)c(N3CCS(=O)(=O)CC3)n2)n[nH]1`, the figures for the concentration for half-maximal inhibition (IC50) in test [3] and in test [1] were 3 nM and 4 nM, respectively. Further, in test [2], the GI50 was 270 nM.
